Holding throughout (assay type): cell-based
In test [1] the target is T1, C-X-C chemokine receptor type 4 (Homo sapiens, UniProt P61073). The test is described as follows: Displacement of [125I]-CXCL12 from HA-tagged human recombinant CXCR4 expressed in HEK293 cells incubated for 1 hr by gamma-radiation counting analysis.
Test [2] deals with T1, C-X-C chemokine receptor type 4. The test is described as follows: Agonist activity at HA-tagged human CXCR4 receptor expressed in HEK293 cells co-transfected with Galphai1-91-RlucII, Gbeta1, and GFP10-G-gamma1 incubated for 7 mins by Galpha1 protein activation-based BRET assay. Summed up:
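HEK293 cells (3 × 10^6 per 100 mm dish) co-transfected via polyethylenimine with HA-hCXCR4 plus Gαi1-91-RlucII, Gβ1, GFP10-Gγ1; replated at 24 h, 100 000 cells/well. At 48 h, washed in HBSS/0.1% BSA, exposed to ligand 10−12 to 10−5 M for 7 min, then coelenterazine-400A 5 μM final; BRET2 515/400 nm ratio. EC50 (Gαi dissociation) and Emax from three experiments in triplicate.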

For test [3] the target is unchanged. The test is described as follows: Agonist activity at CXCR4 in human REH cells assessed as induction of chemotaxis incubated for 3 hrs by transwell migration assay. In a few lines:
(§1)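 REH acute lymphoblastic B-cell leukaemia cells washed in RPMI; 100 000 cells in RPMI + 0.2% BSA seeded on top of 5 μm pore polycarbonate transwell, peptide dilutions in same medium in bottom chamber; 3 h, 37 °C, 5% CO2. Migrated cells in lower chamber counted by automated counter, expressed as % of seeded cells; peak = concentration giving maximal migration. Three experiments in triplicate.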

Test [4] has the same target. The test can be described thus: Agonist activity at CXCR4 in human REH cells assessed as optimal concentration causing maximum induction of chemotaxis incubated for 3 hrs by transwell migration assay. Summed up: as §1

Consider one compound from ChEMBL document CHEMBL3860039, “Structure-Activity Relationship and Signaling of New Chimeric CXCR4 Agonists” (J Med Chem, 2016).

pEC50, pIC50: −log10 of the molar value.

T1 sequence (P61073 whole entry): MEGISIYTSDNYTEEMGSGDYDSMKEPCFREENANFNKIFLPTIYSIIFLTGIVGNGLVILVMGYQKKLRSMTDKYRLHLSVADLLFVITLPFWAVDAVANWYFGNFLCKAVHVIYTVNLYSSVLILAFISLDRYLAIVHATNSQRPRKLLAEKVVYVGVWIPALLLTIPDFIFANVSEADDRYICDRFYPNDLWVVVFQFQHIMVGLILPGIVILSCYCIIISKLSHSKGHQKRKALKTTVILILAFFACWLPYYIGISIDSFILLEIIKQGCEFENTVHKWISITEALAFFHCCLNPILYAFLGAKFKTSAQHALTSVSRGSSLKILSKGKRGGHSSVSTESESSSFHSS

The term pIC50 denotes the negative decadic logarithm of the IC50, by convention in mol/L. A word on the pEC50: it is −log10 of the EC50, conventionally taken in molar units. Read a low pEC50 as a large EC50. In general, Emax refers to the size of the effect at its maximum, as opposed to the concentration needed. Take `CC(C)C[C@H](NC(=O)[C@H](CO)NC(=O)[C@@H](NC(=O)[C@@H]1CCCN1C(=O)[C@@H](N)CCCCN)C(C)C)C(=O)N[C@@H](CO)C(=O)N[C@@H](Cc1ccc(O)cc1)C(=O)N[C@@H](CCCNC(=N)N)C(=O)N[C@@H](C)C(=O)N[C@@H](C)C(=O)NCCCC[C@H](NC(=O)[C@@H]1CSSC[C@H](NC(=O)[C@H](Cc2ccc3ccccc3c2)NC(=O)[C@H](CCCNC(=N)N)NC(=O)[C@@H](N)CCCNC(=N)N)C(=O)N[C@@H](Cc2ccc(O)cc2)C(=O)N[C@@H](CCCNC(=N)N)C(=O)N[C@@H](CCCCN)C(=O)N[C@H](CCCCN)C(=O)N2CCC[C@H]2C(=O)N[C@@H](Cc2ccc(O)cc2)C(=O)NC(CCCNC(=N)N)C(=O)N[C@@H](CCCNC(=N)N)C(=O)N1)C(=O)O` (stereo not given in full): the pIC50 in test [1] was 6.86. In addition, in test [2], the pEC50 is 6.95 and the Emax came to 21%. Also, in test [3], the %max was determined as 19%. Moreover, the Activity in test [4] worked out at 1000 nM.
